ChEMBL document CHEMBL1833801, “Natural daucane sesquiterpenes with antiproliferative and proapoptotic activity against human tumor cells” (Bioorg Med Chem, 2011)
pIC50: −log10 of the molar value. Calls of active or inactive are those of the source. No cut-off for these calls is given here.

Assays:
PBL [1] = assay: Cytotoxicity against human PBL after 72 hrs by MTT assay; type: cell-based
In short: (§1)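 PBL from healthy donors separated on a density gradient, washed, held at 1.0×10^6 cells/mL in RPMI-1640 with 10% FCS overnight. Non-adherent cells resuspended at 5×10^5 cells/mL. Stimulated cultures received 2.5 µg/mL PHA; resting cultures had none. Compound at several concentrations for 72 h, viability by MTT, IC50 taken. Mean ± SEM of three experiments.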

Jurkat [2] = assay: Cytotoxicity against human Jurkat cells after 72 hrs by MTT assay; type: functional, cell-based
HeLa = assay: Cytotoxicity against human HeLa cells after 72 hrs by MTT assay; type: functional, cell-based
[3] = Cytotoxicity against human SEM cells after 72 hrs by MTT assay; type: functional, cell-based
A549 = assay: Cytotoxicity against human A549 cells after 72 hrs by MTT assay; type: functional, cell-based; conditions: A549, 72 h
K562 = assay: Cytotoxicity against human K562 cells after 72 hrs by MTT assay; type: functional, cell-based; conditions: K562, 72 h
[4] = Cytotoxicity against human RS4:11 cells after 72 hrs by MTT assay; type: functional, cell-based; conditions: RS4-11, 72 h
Jurkat [5] = assay: Induction of apoptosis in human Jurkat cells assessed as increase in late apoptotic cells after 24 hrs by FITC-conjugated annexin V and propidium iodide staining-based flow cytometry; type: functional, cell-based
In short: (§2)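 Jurkat cells exposed for 24 and 48 h, over a range of 1.25–100 µM, then co-stained with Annexin-V-FITC and propidium iodide. Read by flow cytometry, excitation 488 nm, emission 525 and 585 nm. Quadrants scored as A+/PI− (early apoptotic) and A+/PI+ (late apoptotic), compared with untreated cells. Mean ± SEM of three independent experiments.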

HL-60 = assay: Cytotoxicity against human HL60 cells after 72 hrs by MTT assay; type: functional, cell-based; conditions: HL-60, 72 h
Jurkat [6] = assay: Cell cycle arrest in human Jurkat cells assessed as decrease in S phase phase after 48 hrs using propidium iodide staining by flow cytometry; type: functional, cell-based
In short: (§3)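 Exponentially growing Jurkat cells, 2.5×10^5, exposed to 1.25–100 µM for 48 h. Cells fixed in ice-cold 70% ethanol, lysed in buffer with RNase A and 0.1% Triton X-100, stained with propidium iodide. Cell-cycle phases read by flow cytometry. Mean ± SEM of three independent experiments; two-sided Student's t test against control.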

Jurkat [7] = assay: Cell cycle arrest in human Jurkat cells assessed as accumulation at G2/M phase after 48 hrs using propidium iodide staining by flow cytometry; type: functional, cell-based; in short: as §3
Jurkat [8] = assay: Cell cycle arrest in human Jurkat cells assessed as decrease in G1 phase phase after 48 hrs using propidium iodide staining by flow cytometry; type: functional, cell-based; in short: as §3
PBL [9] = assay: Cytotoxicity against PHA-stimulated human PBL after 72 hrs by MTT assay; type: cell-based; in short: as §1
Jurkat [10] = assay: Cell cycle arrest in human Jurkat cells assessed as accumulation at G1 phase after 48 hrs using propidium iodide staining by flow cytometry; type: functional, cell-based; in short: as §3
Jurkat [11] = assay: Cell cycle arrest in human Jurkat cells assessed as accumulation at G1 phase at 50 uM after 48 hrs using propidium iodide staining by flow cytometry; type: functional, cell-based; in short: as §3
Jurkat [12] = assay: Induction of apoptosis in human Jurkat cells assessed as viable cells at 50 uM after 24 hrs by FITC-conjugated annexin V and propidium iodide staining-based flow cytometry relative to control; type: functional; conditions: read-out: Activity; in short: as §2
Jurkat [13] = assay: Induction of apoptosis in human Jurkat cells assessed as early apoptotic cells at 50 uM after 48 hrs by FITC-conjugated annexin V and propidium iodide staining-based flow cytometry relative to control; type: functional; in short: as §2
Jurkat [14] = assay: Induction of apoptosis in human Jurkat cells assessed as DNA fragmentation at 25 to 50 uM after 48 hrs by agarose gel electrophoresis; type: functional, cell-based
In short: (§4)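 Genomic DNA taken from treated Jurkat cells by salting out after 48 h. 1 µg run on 1.5% agarose in TAE at 50 V for 6 h. Gel stained with ethidium bromide and imaged under UV light.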

Jurkat [15] = assay: Induction of apoptosis in human Jurkat cells assessed as late apoptotic cells at 50 uM after 24 hrs by FITC-conjugated annexin V and propidium iodide staining-based flow cytometry relative to control; type: functional; in short: as §2
Jurkat [16] = assay: Induction of apoptosis in human Jurkat cells assessed as necrotic cells at 50 uM after 24 hrs by FITC-conjugated annexin V and propidium iodide staining-based flow cytometry relative to control; type: functional; in short: as §2
Jurkat [17] = assay: Induction of apoptosis in human Jurkat cells assessed as late apoptotic cells at 50 uM after 48 hrs by FITC-conjugated annexin V and propidium iodide staining-based flow cytometry relative to control; type: functional; in short: as §2
Jurkat [18] = assay: Induction of apoptosis in human Jurkat cells assessed as necrotic cells at 50 uM after 48 hrs by FITC-conjugated annexin V and propidium iodide staining-based flow cytometry relative to control; type: functional; in short: as §2
Jurkat [19] = assay: Induction of apoptosis in human Jurkat cells assessed as early apoptotic cells at 50 uM after 24 hrs by FITC-conjugated annexin V and propidium iodide staining-based flow cytometry relative to control; type: functional; in short: as §2
Jurkat [20] = assay: Induction of apoptosis in human Jurkat cells assessed as viable cells at 50 uM after 48 hrs by FITC-conjugated annexin V and propidium iodide staining-based flow cytometry relative to control; type: functional; conditions: read-out: Activity; in short: as §2
Jurkat [21] = assay: Cytotoxicity against human Jurkat cells assessed as cell viability at 50 uM after 48 hrs by MTT assay in presence of 100 uM pan-caspase inhibitor z-VAD; type: functional
In short: (§5)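 Jurkat cells exposed to compound for 48 h with or without 100 µM of the pan-caspase inhibitor z-VAD.fmk. Percent viability read by MTT. Mean ± SEM.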

Jurkat [22] = assay: Induction of apoptosis in human Jurkat cells assessed as increase in late apoptotic cells after 48 hrs by FITC-conjugated annexin V and propidium iodide staining-based flow cytometry; type: functional, cell-based; in short: as §2
Jurkat [23] = assay: Induction of apoptosis in human Jurkat cells assessed as DNA fragmentation at 12.5 to 50 uM after 48 hrs by agarose gel electrophoresis; type: functional, cell-based; in short: as §4
Jurkat [24] = assay: Cytotoxicity against human Jurkat cells assessed as cell viability at 25 uM after 48 hrs by MTT assay in presence of 100 uM pan-caspase inhibitor z-VAD; type: functional; in short: as §5
Jurkat [25] = assay: Induction of apoptosis in human Jurkat cells assessed as increase in early apoptotic cells after 24 hrs by FITC-conjugated annexin V and propidium iodide staining-based flow cytometry; type: functional, cell-based; in short: as §2

| Compound | pIC50 (Jurkat [2]) | pIC50 (HeLa) | pIC50 [3] | pIC50 (A549) | pIC50 (K562) | pIC50 [4] | pIC50 (HL-60) | further results |
| --- | --- | --- | --- | --- | --- | --- | --- | --- |
| COc1ccc(C(=O)O[C@H]2CC(C)=C[C@H](O)[C@@]3(C)[C@@H](OC(C)=O)C[C@@](O)(C(C)C)[C@H]23)cc1 | 5.23 | 4.28 | 4.74 | 4.10 | 4.32 | 4.46 | 4.64 | pIC50 (PBL [1]): 4.69; Activity (Jurkat [5]): Dose-dependent effect; Activity (Jurkat [6]): Active; Activity (Jurkat [7]): Dose-dependent effect; Activity (Jurkat [8]): Active; pIC50 (PBL [9]): 4.57 |
| COc1ccc(C(=O)O[C@H]2CC(C)=C[C@H](OC(C)=O)[C@]3(C)[C@@H]2[C@](O)(C(C)C)C[C@@H]3O)cc1 | 5.04 | 4.28 | 4.58 | < 4.00 | 4.15 | 4.57 | 4.83 | pIC50 (PBL [1]): 4.52; Activity (Jurkat [10]): Active; Activity (Jurkat [5]): Dose-dependent effect; Activity (Jurkat [11]): inactive; pIC50 (PBL [9]): 4.47 |
| COc1ccc(C(=O)O[C@H]2CC(C)=C[C@H](OC(C)=O)[C@@]3(C)[C@@H](OC(C)=O)C[C@@](O)(C(C)C)[C@H]23)cc1 | 5.48 | 4.84 | 4.82 | 4.63 | 4.40 | 5.55 | 4.95 | pIC50 (PBL [1]): 5.18; viability at 50 µM (Jurkat [12]): 36.5%; Activity (Jurkat [13]): 0.1%; Activity (Jurkat [14]): inactive; Activity (Jurkat [15]): 41.7%; Activity (Jurkat [16]): 16%; Activity (Jurkat [17]): 67.4%; Activity (Jurkat [10]): Active; Activity (Jurkat [18]): 27.8%; Activity (Jurkat [19]): 5.8%; Activity (Jurkat [5]): Dose-dependent effect; Activity (Jurkat [11]): inactive; viability at 50 µM (Jurkat [20]): 4.7%; Activity (Jurkat [21]): 13%; pIC50 (PBL [9]): 5.03 |
| COc1ccc(C(=O)O[C@H]2CC(C)=CC[C@@]3(C)CC[C@@](O)(C(C)C)[C@H]23)cc1 [FERUTIDIN] | 4.52 | < 4.00 | 4.74 | 4.50 | 4.17 | 4.75 | 4.70 |  |
| C=C1C[C@H](OC(=O)c2ccc(O)cc2)[C@@H]2[C@](C)(CC[C@@]2(O)C(C)C)C[C@@H]1O | 4.26 | < 4.00 | 4.46 | < 4.00 | < 4.00 | 4.54 | 4.36 |  |
| C/C=C(\C)C(=O)O[C@H]1C[C@@]2(C)O[C@H]2[C@@H](OC(C)=O)[C@@]2(C)CC[C@@](O)(C(C)C)[C@H]12 | < 4.00 | < 4.00 | < 4.00 | < 4.00 | < 4.00 | < 4.00 | < 4.00 |  |
| COc1ccc(C(=O)O[C@H]2CC(C)=C[C@@H](OC(C)=O)[C@@]3(C)[C@@H](OC(C)=O)C[C@@](O)(C(C)C)[C@H]23)cc1 | 4.21 | < 4.00 | 4.48 | < 4.00 | < 4.00 | 4.37 | 4.08 |  |
| CC1=CC[C@]2(C)[C@@H]([C@@H](OC(=O)c3ccc(O)cc3)C1)[C@](O)(C(C)C)C[C@@H]2O | 4.39 | 4.25 | 4.65 | 4.08 | 4.02 | 4.48 | 5.46 |  |
| CC1=C[C@H](OC(=O)c2ccc(O)cc2)[C@@H]2[C@](C)(CC[C@@]2(O)C(C)C)CC1=O | 4.39 | 4.58 | 4.61 | 4.84 | < 4.00 | 4.55 | 4.08 |  |
| COc1ccc(C(=O)O[C@H]2C=C(C)C(=O)C[C@@]3(C)CC[C@@](O)(C(C)C)[C@H]23)cc1 | 4.39 | 4.53 | 4.55 | 4.50 | < 4.00 | 4.54 | 4.41 |  |
| COc1ccc(C(=O)OCC2=CC[C@@]3(C)CCC(C(C)C)=C3CC2)cc1 | 4.59 | < 4.00 | 4.59 | < 4.00 | 4.17 | 4.36 | 4.51 |  |
| COc1ccc(C(=O)O[C@@H]2C=C(C)CC[C@]3(O)[C@H](C(C)C)CC(=O)[C@]23C)cc1 [SIOL ANISATE] | < 4.00 | < 4.00 | 4.62 | < 4.00 | < 4.00 | < 4.00 | < 4.00 |  |
| COc1ccc(C(=O)O[C@H]2CC(C)=C[C@@H](O)[C@@]3(C)[C@@H](OC(C)=O)C[C@@](O)(C(C)C)[C@H]23)cc1 | 4.47 | < 4.00 | < 4.00 | < 4.00 | 4.07 | 4.15 | 4.62 |  |
| C/C=C(/C)C(=O)O[C@H]1CC(C)=C[C@@H](OC(=O)/C(C)=C\C)[C@@]2(C)CC[C@@](O)(C(C)C)[C@H]12 | 5.11 | 5.36 | 5.62 | 5.55 | 4.58 | 5.77 | 5.59 | pIC50 (PBL [1]): 4.65; Activity (Jurkat [22]): Active; Activity (Jurkat [23]): Active; Activity (Jurkat [24]): 19%; Activity (Jurkat [6]): Active; Activity (Jurkat [7]): Dose-dependent effect; Activity (Jurkat [8]): Active; Activity (Jurkat [25]): Dose-dependent effect; pIC50 (PBL [9]): 4.86 |
| COc1ccc(C(=O)OCC2=CC[C@@]3(C)CC[C@]4(C(C)C)O[C@]34CC2)cc1 | < 4.00 | < 4.00 | 4.08 | < 4.00 | < 4.00 | 4.22 | < 4.00 |  |
